Published values gathered from unrelated publications.
Read-out: metabolic stability

For COc1ccc(CNC(=O)c2c(C)nc3cc(C)ccn23)cc1, the half-life was 19 min (rat; liver microsomes).
With O=C(O)c1ccccc1-c1c2cc(Cl)c(=O)cc-2oc2cc(O)c(Cl)cc12 the half-life was 250 min (male Sprague-Dawley rat; liver microsomes).
With N#Cc1ccc(C[C@@H](NC(=O)Nc2ccc(F)cc2)C(=O)N2CCc3ccc(F)cc32)cc1 the half-life was greater than 15 min (rat; liver microsomes; 10 µM; pH 7.4).
With O=C(OC(C(F)(F)F)C(F)(F)F)N1CCc2ccccc2C1 the half-life was 12 min (rat; liver microsomes).
O=[N+]([O-])c1ccc(CNc2nc(NCc3cccc(C(F)(F)F)c3)nc3[nH]cnc23)cc1 has a half-life of 17 min (rat; liver microsomes; 1 µM; pH 7.4).
With N#Cc1cc(NC(=O)[C@H]2c3ccccc3C(=O)N(CC(F)(F)F)[C@@H]2c2cccnc2)ccc1F the half-life was greater than 240 min (rat; liver microsomes).
CCOc1c(O)cc(Br)c2c1CN1CCc3cc(OCC(F)F)c(O)cc3[C@@H]1C2 has a half-life of 5.71 min (rat; liver S9; 2 µM; pH 7.4).
CCc1cccc(CC)c1-n1c(C)c(C(=O)N2CCNCC2)cc(-c2nc(-c3ccc(Cl)cc3)cs2)c1=O gave a half-life of greater than 30 min (rat; liver microsomes; 1 µM; pH 7.4).
O=c1ccc2ccc(O)cc2o1 gave a half-life of 6.54 min (rat; liver S9; 2 µM; pH 7.4).
O=C(OC(C(F)(F)F)C(F)(F)F)N1Cc2ccc(OCCN3CCOCC3)cc2C1 has a half-life of 17 min (rat; liver microsomes).
With CCCCN1C(=O)C(COC)NC(=O)C12CCN(Cc1ccc(Oc3ccccc3)cc1)CC2.Cl (stereo not drawn) the half-life was 16 min (rat; liver microsomes; 5 µM).
CC(C)(C)C[C@@H]1N[C@@H](C(=O)N[C@H]2C[C@](C)(O)C2)[C@H](c2cccc(Cl)c2F)[C@]12C(=O)Nc1cc(Cl)ccc12 has a half-life of greater than 60 min (rat; liver microsomes).
The half-life of Cc1ccc2c(c1)nc(CCc1cccc3cccnc13)n2-c1ccccc1 is reported as 0.87 min (rat; liver microsomes; 1.5 µM).
The half-life of CCc1cccc(CC)c1-n1c(C)c(C(=O)NC)cc(-c2nc(-c3ccc(Cl)cc3)cs2)c1=O is reported as 1.5 min (rat; liver microsomes; 1 µM; pH 7.4).
O=C(N[C@H](Cc1c[nH]c2ccccc12)C(=O)Nc1ccncc1)c1ccc(-c2cc(F)ccc2F)cc1F has a half-life of 17 min (rat; liver microsomes).
